Consider 17 molecules from ChEMBL document CHEMBL4715687, “A benzoxazole derivative as an inhibitor of anaerobic choline metabolism by human gut microbiota” (RSC Med Chem, 2020).

Active and inactive are the calls of the source. The calls are words filed in the database; no cut-off is given here.

Data set [1] is described as follows: Inhibition of CutC in Escherichia coli MS 200-1 assessed as reduction in d9-TMA formation using d9-choline chloride as substrate incubated for 4 hrs under anaerobic condition by LC-MS-MS analysis.
The target of data set [2] is T1, Choline trimethylamine-lyase (Desulfovibrio alaskensis, UniProt Q30W70).
T1 sequence (Q30W70 whole entry): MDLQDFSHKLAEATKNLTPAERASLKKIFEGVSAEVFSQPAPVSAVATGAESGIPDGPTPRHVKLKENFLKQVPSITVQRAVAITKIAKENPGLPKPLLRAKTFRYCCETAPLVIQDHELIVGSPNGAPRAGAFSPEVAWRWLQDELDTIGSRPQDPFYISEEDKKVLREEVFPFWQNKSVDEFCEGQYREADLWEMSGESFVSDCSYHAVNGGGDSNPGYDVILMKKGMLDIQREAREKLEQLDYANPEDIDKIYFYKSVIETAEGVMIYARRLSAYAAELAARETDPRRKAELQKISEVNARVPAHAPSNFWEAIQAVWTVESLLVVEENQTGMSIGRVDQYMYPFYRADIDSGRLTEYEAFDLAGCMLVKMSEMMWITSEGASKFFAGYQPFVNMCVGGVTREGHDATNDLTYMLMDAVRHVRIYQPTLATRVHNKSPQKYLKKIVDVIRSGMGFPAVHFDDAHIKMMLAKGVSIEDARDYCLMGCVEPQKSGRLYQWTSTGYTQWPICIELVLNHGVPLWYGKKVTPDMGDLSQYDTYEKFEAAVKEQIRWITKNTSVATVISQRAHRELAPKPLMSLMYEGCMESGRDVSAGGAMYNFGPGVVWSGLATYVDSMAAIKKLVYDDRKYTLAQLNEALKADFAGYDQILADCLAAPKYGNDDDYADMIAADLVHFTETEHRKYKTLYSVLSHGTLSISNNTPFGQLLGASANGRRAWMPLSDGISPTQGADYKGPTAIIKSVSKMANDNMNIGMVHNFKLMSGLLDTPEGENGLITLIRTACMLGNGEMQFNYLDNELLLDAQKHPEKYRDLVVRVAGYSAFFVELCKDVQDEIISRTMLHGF
The data set is described as follows: (§1) Inhibition of N-terminal His6-tagged Desulfovibrio desulfuricans G20 CutC encoding 52 residues assessed as reduction in acetaldehyde using choline as substrate in presence of NADH-dependent yeast alcohol dehydrogenase by UV-Vis absorbance based assay.

Data set [3] can be described thus: Metabolic stability in human intestinal S9 fraction assessed as parent compound remaining at 33 uM incubated for 2 hrs by LC/MS/MS analysis. Type of data set: ADME, subcellular, Intestine. Particulars: read-out: Stabilty. The procedure, abridged: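 Mixed-gender human intestinal S9 (4 mg mL−1 stock) in 100 mM potassium phosphate pH 7.4 with NADPH cofactor, 6 mM MgCl2 and 1 mM EDTA. Compound at 33 μM final, in triplicate, 2 h at 37 °C. No-cofactor negative control. Supernatant diluted and percent intact compound quantified by LC-MS/MS.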

Another data set deals with Escherichia coli. The data set is described as follows: Effect on d9-choline uptake in Escherichia coli MS 200-1 at 50 uM incubated for 15 mins by LC-MS/MS analysis. Type of data set: functional.
Data set [4] relates to Bacteria. As to the kind of experiment: Non-competitive inhibition of CutC (unknown origin) assessed as reduction in Vmax with constant Km using choline as substrate at 5 uM by Lineweaver-Burk plot based Michelis-Menten analysis. In a few lines: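 D. desulfuricans G20 CutC (20 μM) activated by CutD (40 μM) with dithionite (150 μM) and SAM (200 μM), anaerobic, in 50 mM potassium phosphate pH 8.0 with 50 mM KCl for 1 h, then diluted 20-fold. Coupled to yeast ADH (0.4 μM) with NADH (200 μM). Choline varied, inhibitor absent or at 5 μM. A340 read every 20 s for 10 min. Kinetics by Michaelis–Menten and Lineweaver–Burk plots, n = 3.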

In another data set the test system is Saccharomyces cerevisiae. The data set is described as follows: Effect on alcohol dehydrogenase activity in yeast at 5 to 50 uM in presence of NADH by colorimetric assay. Particulars: dose 5-50 µM.
Data set [5] is described as follows: Inhibition of CutC (unknown origin) in human feces assessed as reduction in TMA production using choline as substrate by LC-MS/MS analysis. It counts as tissue-based, Bacteria.
Data set [6] concerns the target T2, Choline trimethylamine-lyase (Desulfovibrio alaskensis) (UniProt Q30W70).
T2 sequence (whole entry): T1 sequence (Q30W70 whole entry)
Described as §1.

For data set [7], the system named is Bacteria. The data set is described as follows: (§2) Binding affinity to CutC (unknown origin) by CM5 sensor chip immobilization based surface plasmon resonance analysis.
Data set [8] in a line: as §2. The arrangement: species or system Bacteria.
In data set [9] the test system is Bacteria. As to the kind of experiment: Binding affinity to CutD (unknown origin) by CM5 sensor chip immobilization based surface plasmon resonance analysis.

For `O=C(CCc1ccccc1OC(F)(F)F)NC1CCCCNC1=O` (stereo unspecified), in data set [1], the concentration for a half-maximal effect (EC50) (in general, the concentration that produces a half-maximal response) is over 1000 µM. In data set [2], the IC50 – broadly, the concentration that inhibits the measured activity by half – was over 500 µM. Besides, the remaining at 2 h, 33 µM in data set [3] was over 90%.

As to `O=C(Nc1ccc(N2CCOCC2)nc1)NC1CCCCNC1=O` (stereo unspecified), the EC50 in data set [1] came out at 298 µM. For the same molecule, in [2], the 50% inhibitory concentration (IC50) is 167 µM. The remaining at 2 h, 33 µM in data set [3] was over 90%.

Turning to `O=C(NC1CC1)C1CCN(Cc2nc3cc(F)ccc3o2)CC1`, the outcome with Escherichia coli and with Saccharomyces cerevisiae was inactive. The inhibition entry in the data set on Bacteria [4] is “Active”. The EC50 in data set [1] is 5.4 µM; in data set [5], 38 µM. Further, in data set [6], the inhibition result is “Dose-dependent effect”. Also, the IC50 in [2] was 2.4 µM. Further, in the data set on Bacteria [7], the Activity result is “Dose-dependent effect”. Also, in data set [8], the Kd – broadly, the constant that tells how readily two partners part at equilibrium – was 4.05 µM. Also, the remaining at 2 h, 33 µM in [3] was over 90%. Further, the outcome in the data set on Bacteria [9] was Active.

For `Cc1cc(C(=O)NC2CCNCC2)no1`, the EC50 in data set [1] is over 1000 µM. Further, in data set [2], the concentration for half-maximal inhibition (IC50) is over 500 µM. In addition, the remaining at 2 h, 33 µM in data set [3] is over 90%.

For `O=C(NCc1nc(-c2ccccc2)n[nH]1)NC1CCC(O)CC1` (stereo unspecified), the EC50 in data set [1] was found to be 79 µM. Besides, in data set [2], the IC50 worked out at 49 µM. Besides, the remaining at 2 h, 33 µM in [3] is over 90%.

Take `CC(O)CNC(=O)NC1CCN(Cc2ccccn2)CC1` (stereo unspecified): the EC50 in data set [1] came out at 87 µM. Besides, the half-maximal inhibitory concentration (IC50) in data set [2] is 73 µM. The remaining at 2 h, 33 µM in [3] is over 90%.

With `Cn1c(N)nc2c(ncn2[C@@H]2O[C@H](CO)[C@@H](O)[C@H]2O)c1=O`, in data set [1], the half-maximal effective concentration (EC50) was found to be 175 µM. In addition, in data set [2], the IC50 was 110 µM. The remaining at 2 h, 33 µM in data set [3] is over 90%.

Turning to `C[N+](C)(C)CC=O` [BETAINE ALDEHYDE], the 50% inhibitory concentration (IC50) in data set [2] was determined as 26 µM.

For `O=C1NCCCCC1NC(=O)N1CCCc2cc(F)ccc21` (stereo unspecified), the EC50 in [1] was over 1000 µM. In addition, the half-inhibitory concentration (IC50) in data set [2] is over 500 µM. Moreover, in data set [3], the remaining at 2 h, 33 µM is over 90%.

`CC(C)Nc1cccc(C(=O)NCCCN2CCC(O)CC2)c1`: the EC50 in data set [1] was found to be 376 µM. Further, in data set [2], the IC50 was 210 µM. For the same molecule, the remaining at 2 h, 33 µM in data set [3] was over 90%.

With `CN1CC=C[C@H](O)C1`, the half-maximal effective concentration (EC50) in [1] worked out at 11 µM; in data set [5], 83.9 µM.

For the molecule `Cc1ccc(-n2nc(NC3CCN(C(N)=O)CC3)cc2C)cc1`, the EC50 in data set [1] was over 1000 µM. Also, the IC50 in [2] was over 500 µM. Besides, the remaining at 2 h, 33 µM in [3] was over 90%.

`COc1cc(CCNC(=O)NC2CCCCC2CO)ccc1F` (stereo unspecified): the half-maximal effective concentration (EC50) in data set [1] amounted to 409 µM. In addition, the IC50 in data set [2] was 212 µM. In addition, the remaining at 2 h, 33 µM in data set [3] was over 90%.

As for `Cc1cccc(NC2CCN(C(=O)Nc3cn[nH]c3)CC2)n1`, in [1], the EC50 turned out to be 143 µM. The half-inhibitory concentration (IC50) in [2] amounted to 85 µM. Besides, the remaining at 2 h, 33 µM in data set [3] is over 90%.

For `O=S(=O)(NCC1CCCC1O)c1ccc2cn[nH]c2c1` (stereo unspecified), the EC50 in data set [1] stood at 488 µM. Further, the half-inhibitory concentration (IC50) in data set [2] was 301 µM. The remaining at 2 h, 33 µM in data set [3] is over 90%.

For `O=C(NC1CCCCC1CO)c1cc(F)cc2[nH]cnc12` (stereo unspecified), the EC50 in [1] is over 1000 µM. Besides, the 50% inhibitory concentration (IC50) in data set [2] was over 500 µM. In [3], the remaining at 2 h, 33 µM is over 90%.

As for `CN1CCC(NC(=O)NCCNc2ccccn2)CC1`, the concentration giving a half-maximal response (EC50) in [1] amounted to 354 µM. Moreover, the half-inhibitory concentration (IC50) in [2] turned out to be 199 µM. The remaining at 2 h, 33 µM in [3] was over 90%.
